From PubChem BioAssay
TROY NFkB inh: TROY signaling inhibition; AID 1347056; Q293 LMP1-TROYcd NF-kB luciferase reporter, 4 h; inhibition, % at 10 µM; actives 0.98% (n = 360,000);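 active = compounds whose plate-normalised and pattern-corrected inhibition of the luciferase reporter signal at the single screening dose is 50% or more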
HIF act: HIF pathway transcriptional activation; U2OS HRE-luciferase reporter, luminescence; normalized: DMSO 0%, desferrioxamine 100%; activation, % at 7.5 µM (by protocol); actives 0.32% (n = 300,000);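 active = mean activation of at least 10% of the iron chelator positive control signal, with at least half of replicates also reaching 10%; inconclusive = mean and replicate majority disagree about reaching 10%; inactive = mean and most replicates under 10%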
NR2E3 ag-1: activates human photoreceptor nuclear receptor NR2E3 | actives 0.12% (n = 320,000) | Q9Y5X4 | AID 2300 | GST-NR2E3/biotin-RetCOR TR-FRET, 1536-well | inhibition of corepressor binding, % at 4.78 µM;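 active = percent inhibition above the cutoff of mean plus 3 SD of all tested compounds, set per screening campaign, cut at about 20% in these data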;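 also: 0% = DMSO wells and 100% = biotin wells as full block of FRET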
Target sequence (Q9Y5X4 whole entry, looked up): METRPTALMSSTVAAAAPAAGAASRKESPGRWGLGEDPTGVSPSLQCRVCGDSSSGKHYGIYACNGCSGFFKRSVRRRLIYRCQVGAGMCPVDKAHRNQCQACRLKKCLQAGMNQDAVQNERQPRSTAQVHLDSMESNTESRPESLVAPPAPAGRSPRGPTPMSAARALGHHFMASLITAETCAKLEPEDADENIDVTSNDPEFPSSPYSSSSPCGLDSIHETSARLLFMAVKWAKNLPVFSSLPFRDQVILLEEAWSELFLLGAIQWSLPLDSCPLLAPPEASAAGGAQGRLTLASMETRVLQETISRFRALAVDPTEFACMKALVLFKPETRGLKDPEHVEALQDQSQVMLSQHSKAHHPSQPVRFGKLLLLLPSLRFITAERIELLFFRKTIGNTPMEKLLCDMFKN
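system = GST-tagged NR2E3 plus biotinylated RetCOR corepressor | input = 1.35 nM GST-NR2E3 | also added = 7 nM biotin-RetCOR | schedule = 5 h incubation at 4 °C | measured by = TR-FRET with europium anti-GST and streptavidin-D2, 340 nm excitation | read-out = percent loss of FRET ratio relative to control wells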
EBV LMP1 NFkB: Epstein-Barr LMP1 NF-kappaB reporter inhibition. LMP1-induced NF-kappaB luciferase reporter cells, luminescence. inhibition, % at 12.5 µM. actives 0.69% (n = 350,000). AID 504558; in the data active = inhibition above about 41%; inconclusive = no clear call, values can overlap the other calls;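 also: 0% = neutral control wells and 100% = reference inhibitor control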
NR2E3 ag-2: agonists of human NR2E3 nuclear receptor. Q9Y5X4. CHO-S Gal4-NCOR/VP16-NR2E3 two-hybrid, luciferase. inhibition of corepressor binding, % at 3.98 µM. actives 0.35% (n = 360,000);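 active = inhibition above the mean of all tested compounds plus 3 SD, cut at about 70% in these data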;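 also: 0% = DMSO with NR2E3 transfected cells and 100% = cells lacking NR2E3 construct; higher means lower luciferase signal from less NR2E3 corepressor binding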
NR2E3 ag conf: NR2E3 agonism confirmed in two-hybrid assay; shares compounds with NR2E3 ag-2; actives 51% (n = 2,300); AID 624378; inhibition, % at 3.98 µM; CHO-S mammalian two-hybrid NR2E3-NCOR, luciferase luminescence;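 active = average inhibition above a cutoff equal to the mean inhibition of all tested compounds plus one SD, cut at about 70% in these data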;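 also: 0% = DMSO in NR2E3 cells and 100% = DMSO in cells lacking NR2E3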
GAL4-VP16 luc: GAL4-VP16 reporter inhibition in NR2E3 agonist counterscreen; inhibition, % at 3.98 µM; CHO-S GAL4-VP16 luciferase reporter, luminescence; actives 29% (n = 2,300); shares compounds with NR2E3 ag-2;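 active = mean inhibition above a cutoff equal to the average over all tested compounds plus one standard deviation, cut at about 70% in these data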;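 also: luciferase from a UAS reporter driven by GAL4-VP16 transactivation; 0% = DMSO with VP16-transfected cells and 100% = DMSO with cells lacking VP16; higher means less reporter light so more repression of VP16 activity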
* hit, by the source's call; ? = inconclusive; . = no result shown. Only some compounds are listed: those with a hit (about 2% of all), similar ones and a draw of the others.

SMILES	TROY NFkB inh	HIF act	NR2E3 ag-1	EBV LMP1 NFkB	NR2E3 ag-2	NR2E3 ag conf	GAL4-VP16 luc
OCCN(CCO)CC(O)COc1ccc(Br)cc1 (stereo not drawn)	5.0	0.1	3.9	7.8	22.5	.	.
CC(C)N1CCc2c(sc(NC(=O)c3ccc(S(=O)(=O)N4CCCCC4C)cc3)c2C(N)=O)C1 (stereo not drawn)	-3.0	-0.2	0.2	-7.5	-1.3	.	.
CC(c1ccccc1)c1nnc(N)s1 (stereo not drawn)	5.5	-0.5	2.5	4.5	58.6	9.6	8.8
O=C(CNc1cccc(S(=O)(=O)N2CCOCC2)c1)Nc1ccc(C(F)(F)F)cc1	17.5	0.0	-2.2	5.3	49.7	10.5	25.2
COC(=O)c1cc(CSc2nc3ccccc3c(=O)n2C)oc1C	17.7	1.7	3.6	17.7	86.7*	82.9*	71.3*
Cc1ccc(/C=C2/SC(=S)N(CCCC(=O)Nc3ccc(O)cc3)C2=O)cc1	-5.5	-3.4	.	37.6	87.5*	40.7	89.5*
Cc1cc(C)c(C)c(S(=O)(=O)N2CCC(C(=O)NNC(=O)c3ccccc3O)CC2)c1C	-15.0	0.7	-0.8	2.5	-12.3	.	.
COc1ccc(C2Nc3ccccc3C(=O)N2NC(C)=O)c(OC)c1 (stereo not drawn)	-9.5	-0.4	0.5	-32.2	-14.3	.	.
COc1ccccc1-n1c(=O)c(C#N)c(-c2ccc([N+](=O)[O-])cc2)c2cc(C(=O)c3cc(F)ccc3O)cnc21	7.8	-0.6	3.6	2.6	-8.5	.	.
O=C(CCCN1C(=O)/C(=C/c2ccc3c(c2)OCO3)SC1=S)Nc1cccc(C(=O)O)c1	30.7	-3.3	3.5	28.3	66.4	43.2	67.6
Cc1nc2c(-c3ccc(Cl)cc3)c(C)[nH]n2c(=O)c1Cc1ccccc1	31.7	0.1	1.1	43.4*	87.8*	99.5*	57.0
Cc1nn(Cc2ccc(Cl)c(Cl)c2)c(C)c1NC(=O)c1cc(-c2ccco2)on1	17.5	-0.2	2.1	4.7	51.1	78.6*	66.1
CN(C)S(=O)(=O)c1ccc(C(=O)Nc2cc(S(=O)(=O)Nc3ccccc3Cl)ccc2N2CCCCC2)cc1	-10.9	-0.2	0.4	-3.4	48.5	84.7*	63.1
COc1ccc2[nH]c3c(NCc4ccco4)ncnc3c2c1	.	6.6	0.4	.	.	.	.
Cc1noc(C)c1NC(=O)N(C)C[C@H]1OCCCC[C@@H](C)Oc2ccc(NS(=O)(=O)c3ccccc3)cc2C(=O)N([C@H](C)CO)C[C@@H]1C	-3.6	.	.	-5.2	-15.5	.	.
CCCCCOc1ccc(Br)cc1CSC(=N)N	42.3	0.0	.	23.3	61.5	89.6*	59.5
COc1cc(/C=C2/SC(=O)NC2=O)ccc1OCc1ccccc1	-66.8	0.7	8.0	5.0	-12.5	.	.
Cc1ccc2oc(/N=C(\N)NC(=O)C(C)(C)C)nc2c1	92.1*	-4.1	3.2	65.9*	91.0*	91.8*	65.5
CCOc1cc(/C=N/Nc2cc(C)nc(-n3nc(C)cc3C)n2)ccc1O	2.3	-0.4	0.2	70.4*	90.5*	2.8	-10.8
CC(=NNC(=S)N1CC2CCC(CC2)C1)c1ccccn1	21.1	.	.	32.8	87.1*	-36.9	-8.9
CN(c1ccccc1)S(=O)(=O)c1ccc(Cl)c(C(=O)Nc2ccc(N3CCOCC3)cc2)c1	2.6	0.5	0.8	0.8	-15.1	.	.
CCN1C[C@@H]2[C@@H]3C(=O)N(Cc4ccccc4)C(=O)[C@@H]3[C@](CC)(C(=O)OC)N2C1=NC1CCCCC1	-19.1	.	.	-1.2	17.6	.	.
CCC(=O)N1CCN(c2nc3ccccc3s2)CC1	-76.3	3.1	2.5	-4.0	-106.6	.	.
COc1ccc(OC)c2c1C(=O)C(Cl)=C(Cl)C2=O	53.5*	-6.4	-15.7	25.4	102.3*	99.3*	68.2
COc1cccc(C(NC(C)=O)c2nc(-c3cccc(NC(C)=O)c3)cs2)c1 (stereo not drawn)	6.0	.	.	.	-4.6	.	.
SMILES	TROY NFkB inh	HIF act	NR2E3 ag-1	EBV LMP1 NFkB	NR2E3 ag-2	NR2E3 ag conf	GAL4-VP16 luc
O=C([C@H]1O[C@@H](n2ccc(=O)[nH]c2=O)[C@H](O)[C@@H]1O)N1CCN(c2ccc(Cl)cn2)CC1	6.2	.	.	.	7.8	.	.
COc1cccc(CNS(=O)(=O)c2ccc3c(c2)CC(C)N3C(=O)C2CC2)c1 (stereo not drawn)	12.3	0.2	0.2	17.9	60.5	55.9	36.0
O=C(O)CSCC(=O)Nc1ccc(-c2nc3ccccc3s2)cc1	42.3	1.6	-2.1	2.5	-138.7	.	.
OC(COc1ccccc1)CN1CCCCC1 (stereo not drawn)	-8.9	.	.	0.9	4.3	.	.
C/C=C/c1ccc2c(c1)O[C@H](CN(C)CC1CCOCC1)[C@@H](C)CN([C@H](C)CO)S2(=O)=O	-9.2	.	.	3.1	-8.3	.	.
Cc1nnn(-c2nonc2N)c1C(=O)NNC(=O)c1ccc(Cl)c(Cl)c1	-1.8	0.7	3.5	-2.2	-6.5	.	.
Cc1ccc(-n2nc3c(=O)n(C(C)C(=O)NCCC4=CCCCC4)nc(C)c3c2C)cc1 (stereo not drawn)	32.8	-0.3	-1.6	20.1	51.3	11.7	40.6
Cc1ccc(N=Nc2c(O)n(CN3CCOCC3)c3ccccc23)cc1	-66.4	3.8	-0.1	-34.2	-114.7	.	.
Cc1nnsc1C(=O)NC1CCCc2c1cnn2-c1ccccc1F (stereo not drawn)	8.3	-0.3	4.0	19.1	82.8*	86.0*	69.1
O=C(Nc1ccc(OC(F)(F)F)cc1)C1CCCN(S(=O)(=O)c2cccnc2)C1 (stereo not drawn)	8.9	-24.2	1.3	-10.8	49.4	-19.1	-12.4
Cc1cc(C(=O)NC2CCCc3c2cnn3-c2ccc(C)c(C)c2)n(C)n1 (stereo not drawn)	11.7	0.7	-0.5	31.6	111.2*	98.3*	88.4*
O=C1C=CC2=C3c4cc(O)c(O)cc4CC3(O)COC2=C1O (stereo not drawn)	-0.5	.	.	9.3	-43.7	.	.
C=CCN(CC=C)C(=S)NC(=O)c1ccc([N+](=O)[O-])cc1	-11.8	0.8	2.9	-9.1	66.1	-6.2	-10.3
COc1ccc(C)cc1NS(=O)(=O)c1ccc(-c2cnc(C3CC3)o2)cc1	39.5	0.4	-0.5	14.9	103.1*	56.9	58.8
COC(=O)c1cc(S(=O)(=O)N2CCN(c3cccc(Cl)c3)CC2)c[nH]1	-3.2	0.1	3.1	-8.2	21.6	.	.
CC(=O)c1cccc(NC(=O)CSc2nc3ccccc3c(=O)n2CCCN2CCOCC2)c1	-5.7	.	.	0.1	-19.1	.	.
C/C(=N\NC(=O)C1CCCN(S(=O)(=O)c2ccccc2)C1)c1ccccn1 (stereo not drawn)	-9.6	-0.1	-0.9	16.8	-3.8	.	.
O=C(N/N=C/c1ccc(O)cc1)c1ccc(COc2cc(Cl)ccc2Cl)o1	12.9	0.2	1.7	-34.5	53.7	41.7	-16.7
CCN(Cc1ccccc1)C(=O)COC(=O)Cc1c[nH]c2ccccc12	-8.5	.	.	-3.1	-1.2	.	.
S=C(Nc1ccccc1)Nc1ccc(OCc2ccc(Cl)cc2Cl)cc1	80.8*	-5.5	3.0	77.0*	75.1*	65.5	61.4
CN(c1ccccc1)c1ccc(/C=C(\C#N)c2nnc3n2CCCCC3)cc1[N+](=O)[O-]	-8.0	0.3	1.6	11.6	-22.9	.	.
Cc1cc(C)n(C(=O)/C(C#N)=N\Nc2ccccc2[N+](=O)[O-])n1	1.2	0.8	5.4	3.4	-32.4	.	.
